Source: ChEMBL document CHEMBL1124703, “Analogues of carbamyl aspartate as inhibitors of dihydroorotase: preparation of boronic acid transition-state analogues and a zinc chelator carbamylhomocysteine” (J Med Chem, 1990)
pKi: −log10 of the molar value.

Assays:
[1] = target: Multifunctional protein CAD (Homo sapiens, UniProt P27708); assay: Inhibitory activity against Dihydroorotase (DHO) at pH 6.0; set-up: species or system Cricetulus griseus
L1210 [2] = assay: Uptake in L1210 cells at a concentration of 210 uM after 24 hr; details: Mus musculus, L1210, 24 h
L1210 [3] = assay: Inhibitory activity against murine L1210 cell growth at a concentration of 250 uM after 0h; assay type: functional, Mus musculus
Summary of the method: (§1)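 Murine L1210 cells kept in DMEM with 10% FCS and L-glutamine and harvested in log phase. About 1×10^5 cells/mL held 24 h in depleted medium before drug or DMSO vehicle was added. Trypan blue-excluding cells counted by hemacytometer at 0, 24 and 48 h. Three flasks per concentration and six controls; reported as % survival versus control.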

L1210 [4] = assay: Inhibitory activity against murine L1210 cell growth at a concentration of 250 uM after 24 hr; assay type: functional, Mus musculus; summary of the method: as §1
L1210 [5] = assay: Inhibitory activity against murine L1210 cell growth at a concentration of 250 uM after 8 hr; assay type: functional, Mus musculus
L1210 [6] = assay: Inhibitory activity against murine L1210 cell growth at a concentration of 100 uM after 0h; assay type: functional, Mus musculus; summary of the method: as §1
L1210 [7] = assay: Inhibitory activity against murine L1210 cell growth at a concentration of 100 uM after 24 hr; assay type: functional, Mus musculus; summary of the method: as §1
L1210 [8] = assay: Inhibitory activity against murine L1210 cell growth at a concentration of 100 uM after 48 hr

Multifunctional protein CAD, sequence (P27708 whole entry): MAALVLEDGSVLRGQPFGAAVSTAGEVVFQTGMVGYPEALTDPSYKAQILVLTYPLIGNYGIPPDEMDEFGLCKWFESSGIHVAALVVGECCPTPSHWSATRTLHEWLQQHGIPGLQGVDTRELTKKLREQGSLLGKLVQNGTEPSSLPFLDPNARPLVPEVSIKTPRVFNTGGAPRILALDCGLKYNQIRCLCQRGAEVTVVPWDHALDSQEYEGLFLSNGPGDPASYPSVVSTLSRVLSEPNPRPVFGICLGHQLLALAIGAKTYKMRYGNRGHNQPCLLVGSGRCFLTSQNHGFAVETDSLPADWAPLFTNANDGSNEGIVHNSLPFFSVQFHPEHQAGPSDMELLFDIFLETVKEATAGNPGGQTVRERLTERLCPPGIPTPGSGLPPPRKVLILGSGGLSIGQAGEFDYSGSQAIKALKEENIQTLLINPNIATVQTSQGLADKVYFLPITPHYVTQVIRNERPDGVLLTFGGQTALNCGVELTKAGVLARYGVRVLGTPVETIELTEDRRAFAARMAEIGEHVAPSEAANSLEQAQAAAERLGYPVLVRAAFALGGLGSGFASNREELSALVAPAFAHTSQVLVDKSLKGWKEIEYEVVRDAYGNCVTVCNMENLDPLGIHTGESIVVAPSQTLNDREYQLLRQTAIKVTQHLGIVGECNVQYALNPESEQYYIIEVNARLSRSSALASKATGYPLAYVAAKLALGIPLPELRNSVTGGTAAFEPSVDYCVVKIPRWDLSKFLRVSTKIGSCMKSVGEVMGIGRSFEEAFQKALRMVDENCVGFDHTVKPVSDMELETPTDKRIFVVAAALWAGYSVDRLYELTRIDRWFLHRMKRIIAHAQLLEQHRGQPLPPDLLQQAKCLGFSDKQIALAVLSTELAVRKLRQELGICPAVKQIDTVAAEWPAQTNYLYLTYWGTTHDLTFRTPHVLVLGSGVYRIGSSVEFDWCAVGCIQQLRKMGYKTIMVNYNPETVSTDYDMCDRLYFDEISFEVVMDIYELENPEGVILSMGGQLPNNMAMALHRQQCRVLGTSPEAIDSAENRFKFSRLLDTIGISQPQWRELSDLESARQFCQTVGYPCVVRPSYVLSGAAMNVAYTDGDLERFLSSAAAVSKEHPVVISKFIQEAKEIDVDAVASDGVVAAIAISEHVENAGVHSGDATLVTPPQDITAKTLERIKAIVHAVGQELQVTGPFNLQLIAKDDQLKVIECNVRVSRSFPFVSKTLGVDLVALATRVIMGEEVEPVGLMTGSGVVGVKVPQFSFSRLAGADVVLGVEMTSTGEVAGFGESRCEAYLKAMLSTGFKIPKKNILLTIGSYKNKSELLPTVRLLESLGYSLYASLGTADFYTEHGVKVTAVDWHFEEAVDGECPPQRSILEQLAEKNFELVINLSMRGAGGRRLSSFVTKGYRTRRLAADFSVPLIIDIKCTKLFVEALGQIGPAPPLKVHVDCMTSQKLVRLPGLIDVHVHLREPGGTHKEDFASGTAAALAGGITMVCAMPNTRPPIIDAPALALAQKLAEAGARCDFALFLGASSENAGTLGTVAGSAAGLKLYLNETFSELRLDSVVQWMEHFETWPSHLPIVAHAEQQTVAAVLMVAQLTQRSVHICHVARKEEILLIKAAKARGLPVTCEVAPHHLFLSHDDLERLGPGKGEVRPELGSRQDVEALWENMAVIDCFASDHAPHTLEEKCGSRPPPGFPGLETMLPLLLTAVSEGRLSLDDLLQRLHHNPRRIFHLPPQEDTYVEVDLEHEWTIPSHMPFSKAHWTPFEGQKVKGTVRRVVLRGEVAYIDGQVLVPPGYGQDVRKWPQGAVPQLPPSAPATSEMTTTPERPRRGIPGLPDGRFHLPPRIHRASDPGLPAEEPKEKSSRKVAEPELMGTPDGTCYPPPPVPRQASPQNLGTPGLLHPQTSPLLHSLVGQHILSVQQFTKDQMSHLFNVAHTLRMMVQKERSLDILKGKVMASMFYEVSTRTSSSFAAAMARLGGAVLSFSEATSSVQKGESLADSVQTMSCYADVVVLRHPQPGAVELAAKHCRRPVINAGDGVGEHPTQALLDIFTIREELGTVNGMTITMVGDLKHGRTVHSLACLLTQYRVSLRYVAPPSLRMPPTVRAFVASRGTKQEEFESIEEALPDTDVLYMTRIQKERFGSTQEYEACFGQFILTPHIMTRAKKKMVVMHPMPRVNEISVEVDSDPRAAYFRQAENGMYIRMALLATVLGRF

## CCOC(=O)C(CB(O)O)NC(N)=O (stereo not drawn)
[1]
  pKi: 5.29
L1210 [2]
  Uptake at 210 µM: 0.09%

## NC(=O)BCCNC(CC(=O)O)C(=O)O (stereo not drawn) [BOROCARBAMYLETHYL ASPARTATE]
L1210 [3]
  Cell survival: 114
L1210 [4]
  Cell survival: 66
L1210 [5]
  Cell survival: 80

## O=C(O)C[C@H](NC(=O)CP(=O)(O)O)C(=O)O [PALA]
L1210 [6]
  Cell survival: 96
L1210 [7]
  Cell survival: 28
L1210 [8]
  Cell survival: 22
